Results from ChEMBL document CHEMBL2429787, “Sulfonyl-polyol N,N-dichloroamines with rapid, broad-spectrum antimicrobial activity” (Bioorg Med Chem Lett, 2013).
In brackets after ≈: the same amount, converted by molar mass. Blank lines part the entries; values can stand above or below the molecule they belong to.

Columns and labels:
Human adenovirus 5 [1] = test: Virucidal activity against Adenovirus 5 ATCC VR-1516 infected in human A549 cells assessed as viral cytopathic effect at pH 4 incubated for 1 hr measured after 6 days by three-fold serial dilution assay; format: functional, organism-based
Method in brief: (§1)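 Virus was diluted in 20 mM PBS or 5 mM acetate saline buffer with 2.5% glycerol and mixed 1:1 with threefold compound dilutions (quadruplicate) for 60 min at room temperature. It was neutralized with 2× D-MEM/F12 plus 20% FBS for 60 min, then adsorbed 1–2 h at 37 °C onto A549 (Ad5) or Vero (HSV-1) cells. Cells were washed, grown 6 days, and CPE read by CCK-8. IC50 came from a sigmoidal fit with top fixed at 100.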

Human alphaherpesvirus 1 = test: Virucidal activity against Herpes simplex virus (type 1 / strain F) ATCC VR-733 infected in african geen monkey Vero cells assessed as viral cytopathic effect at pH 7 incubated for 1 hr measured after 6 days by three-fold serial dilution assay; format: functional, organism-based; method in brief: as §1
Escherichia coli [2] = test: Bactericidal activity against Escherichia coli ATCC 25922 at pH 4 after 1 hr by CLSI method; format: functional; conditions: ATCC 25922, 1 h
Method in brief: (§2)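 MBC by modified CLSI M26-A: broth replaced with 0.9% acetate saline buffer pH 4 or PBS pH 7. Mid-log bacteria were centrifuged and resuspended in buffer, then added to serial twofold compound dilutions (final 10⁵–10⁶ CFU/mL) for 1 h at room temperature. Aliquots were plated on agar (24 h, 35 °C) and CFU counted. MBC is the lowest concentration giving >99.9% kill.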

Escherichia coli [3] = test: Bactericidal activity against Escherichia coli ATCC 25922 at pH 7 after 1 hr by CLSI method; format: functional; conditions: ATCC 25922, 1 h; method in brief: as §2
Human adenovirus 5 [4] = test: Virucidal activity against Adenovirus 5 ATCC VR-1516 infected in human A549 cells assessed as viral cytopathic effect at pH 7 incubated for 1 hr measured after 6 days by three-fold serial dilution assay; format: functional, organism-based; method in brief: as §1
Staphylococcus aureus [5] = test: Bactericidal activity against Staphylococcus aureus ATCC 29213 at pH 4 after 1 hr by CLSI method; format: functional; conditions: ATCC 29213, 1 h; method in brief: as §2
Staphylococcus aureus [6] = test: Bactericidal activity against Staphylococcus aureus ATCC 29213 at pH 7 after 1 hr by CLSI method; format: functional; conditions: ATCC 29213, 1 h; method in brief: as §2
Human adenovirus 5 [7] = test: Ratio of IC50 for Adenovirus 5 ATCC VR-1516 at pH 7 to IC50 for Adenovirus 5 ATCC VR-1516 at pH 4; format: functional
Method in brief: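 Ad5 virucidal IC50 was determined in PBS (pH 7) and acetate saline buffer (pH 4) using 60 min room-temperature exposure, neutralization, A549 infection, 6-day CPE by CCK-8 and sigmoidal fit. The ratio is IC50 at pH 7 over IC50 at pH 4.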

Staphylococcus aureus [8] = test: Ratio of MBC for Staphylococcus aureus ATCC 29213 at pH 7 to MBC for Staphylococcus aureus ATCC 29213 at pH 4; format: functional
Method in brief: (§3)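 MBC was measured in PBS pH 7 and in acetate saline buffer pH 4 (1 h room-temperature exposure, >99.9% kill endpoint, CFU plating). The ratio is MBC at pH 7 over MBC at pH 4.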

Escherichia coli [9] = test: Ratio of MBC for Escherichia coli ATCC 25922 at pH 7 to MBC for Escherichia coli ATCC 25922 at pH 4; format: functional; method in brief: as §3
[10] = Stability of the compound in aqueous solution; format: physicochemical; conditions: buffer
[11] = Toxicity in epiocular tissue irritancy model (unknown origin) assessed as tissue viability up to 46 mins relative to control; format: tissue-based, Eye; conditions: read-out: Activity
Method in brief: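 EpiOcular tissue model: after exposure, tissues were rinsed in PBS and held in MTT for 3 h, then extracted overnight. Viability was read from MTT absorbance against untreated control and correlated with a Draize-type irritancy score.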

[12] = Human mastadenovirus C, ATCC VR-1516, A549, read-out: IC50
[13] = Human alphaherpesvirus 1, Strain F ATCC VR 733, Vero, read-out: IC50

SMILES: CN(CCO)S(=O)(=O)CCC(C)(C)N(Cl)Cl
IC50 (Human adenovirus 5 [1]; [12]): 1500 nM
IC50 (Human alphaherpesvirus 1; [13]): 1200 nM
MBC (Escherichia coli [2]): 2 µg/mL (≈ 6.82 µM)
MBC (Escherichia coli [3]): 64 µg/mL (≈ 218 µM)
IC50 (Human adenovirus 5 [4]; [12]): 14000 nM
MBC (Staphylococcus aureus [5]): 1 µg/mL (≈ 3.41 µM)
MBC (Staphylococcus aureus [6]): 128 µg/mL (≈ 437 µM)

SMILES: CC(C)(CCS(=O)(=O)CC(O)C(O)CO)N(Cl)Cl (stereo not drawn)
MBC (Escherichia coli [2]): 2 µg/mL (≈ 6.17 µM)
MBC (Escherichia coli [3]): 128 µg/mL (≈ 395 µM)
MBC (Staphylococcus aureus [5]): 1 µg/mL (≈ 3.08 µM)
MBC (Staphylococcus aureus [6]): 32 µg/mL (≈ 98.7 µM)

SMILES: CC(C)(CCS(=O)(=O)C[C@@H](O)CO)N(Cl)Cl
IC50 (Human adenovirus 5 [1]; [12]): 2400 nM
IC50 (Human alphaherpesvirus 1; [13]): 1000 nM
MBC (Escherichia coli [2]): 2 µg/mL (≈ 6.8 µM)
MBC (Escherichia coli [3]): 32 µg/mL (≈ 109 µM)
IC50 (Human adenovirus 5 [4]; [12]): 13000 nM
MBC (Staphylococcus aureus [5]): 1 µg/mL (≈ 3.4 µM)
MBC (Staphylococcus aureus [6]): 4 µg/mL (≈ 13.6 µM)

SMILES: CC(C)(CCS(=O)(=O)CCCCCCCCO)N(Cl)Cl
IC50 (Human adenovirus 5 [1]; a549): ND(Unstable)
MBC (Escherichia coli [3]): 256 µg/mL (≈ 735 µM)
IC50 (Human adenovirus 5 [4]; [12]): 32000 nM
MBC (Staphylococcus aureus [6]): 128 µg/mL (≈ 367 µM)

SMILES: CC(C)(CCS(=O)(=O)CCO)N(Cl)Cl
IC50 (Human adenovirus 5 [1]; [12]): 1400 nM
Ratio IC50 (Human adenovirus 5 [7]): 3.2
IC50 (Human alphaherpesvirus 1; [13]): 700 nM
MBC (Escherichia coli [2]): 0.5 µg/mL (≈ 1.89 µM)
Ratio (Staphylococcus aureus [8]): 16
MBC (Escherichia coli [3]): 8 µg/mL (≈ 30.3 µM)
IC50 (Human adenovirus 5 [4]; [12]): 4500 nM
MBC (Staphylococcus aureus [5]): 1 µg/mL (≈ 3.79 µM)
MBC (Staphylococcus aureus [6]): 16 µg/mL (≈ 60.6 µM)
Ratio (Escherichia coli [9]): 16

SMILES: CC(C)(CCS(=O)(=O)CCCCC(O)CO)N(Cl)Cl (stereo not drawn)
IC50 (Human adenovirus 5 [1]; a549): ND(Unstable)
IC50 (Human alphaherpesvirus 1; vero): ND(Unstable)
IC50 (Human adenovirus 5 [4]; a549): ND(Unstable)

Stability [10]: Stable
SMILES: CN(CCCO)S(=O)(=O)CCC(C)(C)N(Cl)Cl
IC50 (Human adenovirus 5 [1]; a549): ND(Unstable)
IC50 (Human alphaherpesvirus 1; vero): ND(Unstable)
IC50 (Human adenovirus 5 [4]; a549): ND(Unstable)

SMILES: CC(=O)OCC(O)CS(=O)(=O)CCC(C)(C)N(Cl)Cl (stereo not drawn)
MBC (Escherichia coli [2]): 2 µg/mL (≈ 5.95 µM)
MBC (Escherichia coli [3]): 64 µg/mL (≈ 190 µM)
MBC (Staphylococcus aureus [5]): 4 µg/mL (≈ 11.9 µM)
MBC (Staphylococcus aureus [6]): 32 µg/mL (≈ 95.2 µM)

SMILES: CC(C)(CCS(=O)(=O)C(CO)C(O)CO)N(Cl)Cl (stereo not drawn)
IC50 (Human adenovirus 5 [1]; [12]): 1500 nM
IC50 (Human alphaherpesvirus 1; [13]): 3000 nM
MBC (Escherichia coli [2]): 2 µg/mL (≈ 6.17 µM)
MBC (Escherichia coli [3]): 64 µg/mL (≈ 197 µM)
IC50 (Human adenovirus 5 [4]; [12]): 19000 nM
MBC (Staphylococcus aureus [5]): 2 µg/mL (≈ 6.17 µM)
MBC (Staphylococcus aureus [6]): 16 µg/mL (≈ 49.3 µM)

SMILES: CC(C)(CCS(=O)(=O)C[C@H](O)CO)N(Cl)Cl
IC50 (Human adenovirus 5 [1]; [12]): 2200 nM
IC50 (Human alphaherpesvirus 1; [13]): 1200 nM
MBC (Escherichia coli [2]): 2 µg/mL (≈ 6.8 µM)
MBC (Escherichia coli [3]): 32 µg/mL (≈ 109 µM)
IC50 (Human adenovirus 5 [4]; [12]): 14000 nM
MBC (Staphylococcus aureus [5]): 2 µg/mL (≈ 6.8 µM)
MBC (Staphylococcus aureus [6]): 4 µg/mL (≈ 13.6 µM)

SMILES: CC(C)(CO)CS(=O)(=O)CCC(C)(C)N(Cl)Cl
IC50 (Human adenovirus 5 [1]; [12]): 1800 nM
IC50 (Human alphaherpesvirus 1; [13]): 900 nM
MBC (Escherichia coli [2]): 4 µg/mL (≈ 13.1 µM)
MBC (Escherichia coli [3]): 64 µg/mL (≈ 209 µM)
IC50 (Human adenovirus 5 [4]; [12]): 9600 nM
MBC (Staphylococcus aureus [5]): 2 µg/mL (≈ 6.53 µM)
MBC (Staphylococcus aureus [6]): 128 µg/mL (≈ 418 µM)

SMILES: CC(=O)OCC(CS(=O)(=O)CCC(C)(C)N(Cl)Cl)OC(C)=O (stereo not drawn)
MBC (Escherichia coli [2]): 1 µg/mL (≈ 2.64 µM)
MBC (Escherichia coli [3]): 128 µg/mL (≈ 338 µM)
MBC (Staphylococcus aureus [5]): 2 µg/mL (≈ 5.29 µM)
MBC (Staphylococcus aureus [6]): 128 µg/mL (≈ 338 µM)

SMILES: CO[C@H]1O[C@H](CS(=O)(=O)CCC(C)(C)N(Cl)Cl)[C@@H](O)[C@H](O)[C@H]1O
MBC (Escherichia coli [2]): 8 µg/mL (≈ 20.2 µM)
MBC (Escherichia coli [3]): 512 µg/mL (≈ 1290 µM)
MBC (Staphylococcus aureus [5]): 8 µg/mL (≈ 20.2 µM)
MBC (Staphylococcus aureus [6]): 256 µg/mL (≈ 646 µM)

SMILES: CC(C)(CCS(=O)(=O)CC(O)CO)N(Cl)Cl (stereo not drawn)
IC50 (Human adenovirus 5 [1]; [12]): 2700 nM
Ratio IC50 (Human adenovirus 5 [7]): 10
IC50 (Human alphaherpesvirus 1; [13]): 1500 nM
MBC (Escherichia coli [2]): 2 µg/mL (≈ 6.8 µM)
Ratio (Staphylococcus aureus [8]): 2
viability at 46 min [11]: 50%
MBC (Escherichia coli [3]): 16 µg/mL (≈ 54.4 µM)
IC50 (Human adenovirus 5 [4]; [12]): 26000 nM
MBC (Staphylococcus aureus [5]): 2 µg/mL (≈ 6.8 µM)
MBC (Staphylococcus aureus [6]): 4 µg/mL (≈ 13.6 µM)
Ratio (Escherichia coli [9]): 8

SMILES: CC(C)(CCS(=O)(=O)CCCO)N(Cl)Cl
IC50 (Human adenovirus 5 [1]; a549): ND(Unstable)
IC50 (Human alphaherpesvirus 1; vero): ND(Unstable)
IC50 (Human adenovirus 5 [4]; a549): ND(Unstable)

SMILES: CC(C)(CCS(=O)(=O)CCC(O)CO)N(Cl)Cl (stereo not drawn)
IC50 (Human adenovirus 5 [1]; [12]): 1400 nM
IC50 (Human alphaherpesvirus 1; [13]): 1200 nM
MBC (Escherichia coli [2]): 2 µg/mL (≈ 6.49 µM)
MBC (Escherichia coli [3]): 64 µg/mL (≈ 208 µM)
IC50 (Human adenovirus 5 [4]; [12]): 18000 nM
MBC (Staphylococcus aureus [5]): 1 µg/mL (≈ 3.24 µM)
MBC (Staphylococcus aureus [6]): 16 µg/mL (≈ 51.9 µM)

SMILES: CC(C)(CS(=O)(=O)CCO)N(Cl)Cl
IC50 (Human adenovirus 5 [1]; [12]): 2300 nM
IC50 (Human alphaherpesvirus 1; vero): ND(Unstable)
MBC (Escherichia coli [2]): 1 µg/mL (≈ 4 µM)
IC50 (Human adenovirus 5 [4]; a549): ND(Unstable)
MBC (Staphylococcus aureus [5]): 1 µg/mL (≈ 4 µM)
